According to ChEMBL document CHEMBL3120163, “Octulosonic acid derivatives from Roman chamomile (Chamaemelum nobile) with activities against inflammation and metabolic disorder” (J Nat Prod, 2014):

Experiments:
[1] = molecular target: T1, Nitric oxide synthase, inducible (Mus musculus, UniProt P29477); assay: Inhibition of iNOS in mouse RAW264.7 cells assessed as LPS-induced nitric oxide production treated for 30 mins followed by LPS challenge measured after 24 hrs by Griess reagent method; assay type: cell-based
T1 sequence (P29477 whole entry): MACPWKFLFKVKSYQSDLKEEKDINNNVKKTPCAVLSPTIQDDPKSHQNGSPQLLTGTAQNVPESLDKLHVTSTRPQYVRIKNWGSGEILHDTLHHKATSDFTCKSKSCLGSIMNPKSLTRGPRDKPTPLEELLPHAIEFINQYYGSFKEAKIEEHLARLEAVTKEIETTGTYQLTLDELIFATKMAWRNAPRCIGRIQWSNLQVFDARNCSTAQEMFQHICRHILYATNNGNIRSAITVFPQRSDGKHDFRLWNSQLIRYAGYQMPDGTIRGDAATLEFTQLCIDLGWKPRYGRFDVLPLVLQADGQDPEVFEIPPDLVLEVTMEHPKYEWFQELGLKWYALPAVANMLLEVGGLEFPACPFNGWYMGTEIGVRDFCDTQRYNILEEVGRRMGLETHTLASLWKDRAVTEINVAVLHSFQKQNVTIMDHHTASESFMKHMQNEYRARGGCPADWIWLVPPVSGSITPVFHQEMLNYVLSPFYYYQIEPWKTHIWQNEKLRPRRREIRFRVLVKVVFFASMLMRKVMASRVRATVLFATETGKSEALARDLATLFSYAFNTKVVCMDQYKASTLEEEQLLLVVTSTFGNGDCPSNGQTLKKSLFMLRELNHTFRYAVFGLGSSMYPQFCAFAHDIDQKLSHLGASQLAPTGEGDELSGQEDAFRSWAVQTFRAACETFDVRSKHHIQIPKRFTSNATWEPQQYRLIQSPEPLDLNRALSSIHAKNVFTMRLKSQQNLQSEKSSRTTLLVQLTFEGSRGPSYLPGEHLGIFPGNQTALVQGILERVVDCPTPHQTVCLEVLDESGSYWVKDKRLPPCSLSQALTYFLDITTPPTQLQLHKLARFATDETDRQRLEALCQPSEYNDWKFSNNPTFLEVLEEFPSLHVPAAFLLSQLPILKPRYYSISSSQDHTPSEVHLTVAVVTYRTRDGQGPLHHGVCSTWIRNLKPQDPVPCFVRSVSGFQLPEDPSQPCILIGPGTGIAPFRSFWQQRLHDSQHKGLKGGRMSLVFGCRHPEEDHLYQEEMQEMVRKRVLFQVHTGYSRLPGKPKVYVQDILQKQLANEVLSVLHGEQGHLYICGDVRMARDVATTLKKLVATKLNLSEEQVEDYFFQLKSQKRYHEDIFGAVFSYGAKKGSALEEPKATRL
In short: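 RAW264.7 macrophages were grown in phenol red-free RPMI with 10% bovine calf serum. Cells were seeded at 100 000 per well and grown 24 h to at least 75% confluency. Compound was added 30 min before LPS 5 μg/mL, then incubated 24 h. Supernatant nitrite was measured by Griess reagent; percent inhibition is versus vehicle, with IC50 from dose-response curves. Positive control: parthenolide.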

[2] = Inhibition of PMA-induced NFkappaB transcriptional activity in human SW1353 cells treated for 30 mins followed by PMA challenge measured after 6 to 8 hrs by luciferase reporter gene assay; assay type: cell-based
In short: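 After 24 h they were pretreated with compound for 30 min, then stimulated with PMA 70 ng/mL for 6−8 h. Percent decrease in luciferase is relative to vehicle. Positive control: parthenolide.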

[3] = molecular target: T2, Peroxisome proliferator-activated receptor alpha (Homo sapiens) (UniProt Q07869); assay: Activation of PPARalpha in human HepG2 cells at 25 uM after 24 hrs by luciferase reporter gene assay relative to vehicle-treated control; assay type: cell-based
T2 sequence (whole entry): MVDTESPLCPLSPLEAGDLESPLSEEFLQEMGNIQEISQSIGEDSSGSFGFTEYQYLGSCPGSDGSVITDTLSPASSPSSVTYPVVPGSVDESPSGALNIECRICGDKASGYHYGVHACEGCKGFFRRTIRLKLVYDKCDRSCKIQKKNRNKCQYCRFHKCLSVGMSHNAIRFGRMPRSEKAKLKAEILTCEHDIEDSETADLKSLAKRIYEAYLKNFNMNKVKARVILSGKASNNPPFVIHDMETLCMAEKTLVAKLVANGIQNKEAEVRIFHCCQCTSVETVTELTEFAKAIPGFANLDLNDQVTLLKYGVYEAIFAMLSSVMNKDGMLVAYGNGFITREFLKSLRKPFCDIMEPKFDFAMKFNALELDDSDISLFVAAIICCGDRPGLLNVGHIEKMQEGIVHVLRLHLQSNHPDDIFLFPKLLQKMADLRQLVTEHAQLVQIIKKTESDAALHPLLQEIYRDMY
In short: (§1)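 HepG2 cells in DMEM with 10% FBS were electroporated at 160 V with a single 70 ms pulse. Plasmid pairs were pSG5-PPARα + PPRE X3-tk-luc, pCMV-rPPARγ + pPPREaP2-tk-luc, or pCMX-hLXRα + LXRE-tk-luc. Cells were seeded at 5 × 10^4 per well, grown 24 h, then dosed. After 24 h the cells were lysed and luciferase read. Fold induction is versus vehicle. Positive controls: ciprofibrate, rosiglitazone, 25-hydroxycholesterol.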

[4] = molecular target: T3, Peroxisome proliferator-activated receptor gamma (Homo sapiens) (UniProt P37231); assay: Activation of PPARgamma in human HepG2 cells at 25 uM after 24 hrs by luciferase reporter gene assay relative to vehicle-treated control; assay type: cell-based; in short: as §1
T3 sequence (whole entry): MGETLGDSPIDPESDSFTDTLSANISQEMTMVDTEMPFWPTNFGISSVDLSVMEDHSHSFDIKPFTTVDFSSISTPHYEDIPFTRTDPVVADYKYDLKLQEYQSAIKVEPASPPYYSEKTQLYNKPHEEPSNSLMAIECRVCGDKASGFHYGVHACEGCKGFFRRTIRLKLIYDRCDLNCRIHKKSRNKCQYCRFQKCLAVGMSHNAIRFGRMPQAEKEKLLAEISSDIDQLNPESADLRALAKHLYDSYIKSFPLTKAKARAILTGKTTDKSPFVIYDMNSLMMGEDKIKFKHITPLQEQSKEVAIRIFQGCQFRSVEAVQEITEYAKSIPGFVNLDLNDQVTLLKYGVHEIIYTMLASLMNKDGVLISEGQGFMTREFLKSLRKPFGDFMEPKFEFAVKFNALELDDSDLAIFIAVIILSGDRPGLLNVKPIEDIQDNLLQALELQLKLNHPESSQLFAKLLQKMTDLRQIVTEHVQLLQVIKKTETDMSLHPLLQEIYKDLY

[5] = molecular target: T4, Oxysterols receptor LXR-alpha (Homo sapiens) (UniProt Q13133); assay: Activation of LXRalpha in human HepG2 cells at 25 uM after 24 hrs by luciferase reporter gene assay relative to vehicle-treated control; assay type: cell-based
T4 sequence (whole entry): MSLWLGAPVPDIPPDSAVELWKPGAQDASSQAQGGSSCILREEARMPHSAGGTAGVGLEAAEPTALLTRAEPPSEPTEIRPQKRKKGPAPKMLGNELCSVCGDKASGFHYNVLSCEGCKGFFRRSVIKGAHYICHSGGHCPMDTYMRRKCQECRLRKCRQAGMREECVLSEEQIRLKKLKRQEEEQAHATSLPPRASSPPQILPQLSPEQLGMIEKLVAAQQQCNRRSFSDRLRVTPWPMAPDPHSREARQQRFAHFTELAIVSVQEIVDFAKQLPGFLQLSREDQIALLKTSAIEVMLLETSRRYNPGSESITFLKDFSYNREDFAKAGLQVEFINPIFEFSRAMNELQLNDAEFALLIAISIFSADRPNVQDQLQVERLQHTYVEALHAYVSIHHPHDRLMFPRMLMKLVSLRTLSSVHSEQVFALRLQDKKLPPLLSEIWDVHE
In short: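 HepG2 cells in DMEM with 10% FBS, electroporated (160 V, single 70 ms pulse) with pCMX-hLXRα plus LXRE-tk-luc plasmids; plated at 5 × 10^4 cells/well and grown 24 h. Treated with test compounds for 24 h, then lysed for luciferase read-out. Fold induction calculated against vehicle control; 25-hydroxycholesterol as positive control.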

[6] = molecular target: T5, Growth/differentiation factor 15 (Homo sapiens) (UniProt Q99988); assay: Activation of NAG-1 in human SW1353 cells at 20 uM after 24 hrs by luciferase reporter gene assay relative to vehicle-treated control; assay type: cell-based
T5 sequence (whole entry): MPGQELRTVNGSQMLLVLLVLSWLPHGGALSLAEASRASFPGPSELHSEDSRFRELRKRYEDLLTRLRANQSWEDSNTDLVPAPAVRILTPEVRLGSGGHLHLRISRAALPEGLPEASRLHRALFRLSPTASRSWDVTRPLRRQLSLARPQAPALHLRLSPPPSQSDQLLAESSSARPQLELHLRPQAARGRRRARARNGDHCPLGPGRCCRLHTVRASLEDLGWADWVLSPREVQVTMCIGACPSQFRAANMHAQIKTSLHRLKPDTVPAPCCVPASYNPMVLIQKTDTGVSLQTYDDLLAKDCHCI
In short: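 SW1353 chondrosarcoma cells in DMEM/F12 with 10% FBS were electroporated (160 V, one 70 ms pulse) with 25 μg […]. Cells were seeded at 1 × 10^5 per well, then dosed 24 h later for 24 h. Luciferase light output gave fold induction versus vehicle. Positive control: diclofenac.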

HepG2 [7] = assay: Cytotoxicity against human HepG2 cells up to 50 uM after 48 hrs by neutral red assay; assay type: cell-based; conditions: hepg2, 48 h
RAW264.7 = assay: Cytotoxicity against mouse RAW264.7 cells up to 50 uM after 48 hrs by neutral red assay; assay type: cell-based; conditions: raw264.7, 48 h
HepG2 [8] = assay: Antioxidant activity in human HepG2 cells assessed as inhibition of ABAP-induced intracellular peroxyl radical scavenging activity by measuring ROS production measured every 5 mins for 1 hr by fluorescence assay
[9] = Homo sapiens, SW1353, read-out: IC50

SMILES | Activity (HepG2 [7]) | Activity (RAW264.7) | IC50 ([1]; raw264.7) | IC50 (HepG2 [8]) | IC50 ([2]; sw1353) | other results
C=C1C(=O)O[C@@H]2C3O[C@]3(C)CC/C=C(\C)CC[C@@H]12 (some centres not stated) | – | – | – | – | – | IC50 ([1]; read-out: IC50): 1.05 µM; IC50 [2, 9]: 1.63 µM
CC(C)(Oc1ccc(C2CC2(Cl)Cl)cc1)C(=O)O (configuration not stated) | – | – | – | – | – | fold change (FC) [3]: 4.35
CC1(COc2ccc(CC3SC(=O)NC3=O)cc2)CCCCC1 (configuration not stated) | – | – | – | – | – | fold change (FC) [4]: 3.65
C[C@H](CCCC(C)(C)O)[C@H]1CC[C@H]2[C@@H]3CC=C4C[C@@H](O)CC[C@]4(C)[C@H]3CC[C@]12C | – | – | – | – | – | fold change (FC) [5]: 4.67
O=C(O)Cc1ccccc1Nc1c(Cl)cccc1Cl | – | – | – | – | – | fold change (FC) [6]: 2.65
COC(=O)[C@]12C[C@@H](OC(=O)/C=C/c3ccc(O)c(O)c3)[C@@H](OC(=O)/C=C/c3ccc(O)c(O)c3)[C@@H](O1)[C@@H](COC(=O)/C=C/c1ccc(O)c(O)c1)O2 (relative stereo) | Non-toxic | Non-toxic | Not Active | 26 µM | – | IC50 [2, 9]: 42 µM
COC(=O)[C@]12C[C@@H](OC(=O)/C=C/c3ccc(O)c(O)c3)[C@@H](O)[C@H](O1)[C@@H](COC(=O)/C=C/c1ccc(O)c(O)c1)O2 (relative stereo) | Non-toxic | Non-toxic | Not Active | 34.5 µM | Not Active | –
COC(=O)[C@]12C[C@@H](O)[C@@H](O)[C@H](O1)[C@@H](COC(=O)/C=C/c1ccc(O)c(O)c1)O2 (relative stereo) | Non-toxic | Non-toxic | Not Active | 86 µM | Not Active | –
O=C(/C=C/c1ccc(O)c(O)c1)OC[C@H]1O[C@@]2(C(=O)O)C[C@@H](OC(=O)/C=C/c3ccc(O)c(O)c3)[C@@H](OC(=O)/C=C/c3ccc(O)c(O)c3)[C@H]1O2 (relative stereo) | Non-toxic | Non-toxic | Not Active | 59.5 µM | Not Active | –
O=C(/C=C/c1ccc(O)c(O)c1)OC[C@H]1O[C@@]2(C(=O)O)C[C@@H](OC(=O)/C=C/c3ccc(O)c(O)c3)[C@@H](O)[C@@H]1O2 (relative stereo) | Non-toxic | Non-toxic | Not Active | 79 µM | Not Active | –
O=C(/C=C/c1ccc(O)c(O)c1)OC[C@H]1O[C@@]2(C(=O)O)C[C@@H](O)[C@@H](O)[C@@H]1O2 (relative stereo) | Non-toxic | Non-toxic | Not Active | > 100 µM | Not Active | –
O=c1c(O)c(-c2ccc(O)c(O)c2)oc2cc(O)cc(O)c12 [QUERCETIN] | – | – | – | 11 µM | – | –
